According to publication PMC8542566 (Cell chemical biology, 2021):

Legend:
TgPPT1 = test: Inhibition of recombinant TgPPT1, turnover of 4MU-octanoate; type: biochemical, Toxoplasma gondii; conditions: recombinant enzyme, 4MU-octanoate substrate; result in words
Procedure, shortened: (§1)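 Purified full-length N-terminal His6 enzyme from E. coli, 50 nM final, with 10 μM test compound in 20 mM HEPES, 150 mM NaCl, 10 mM CHAPS, pH 7.4, at 37°C. 4MU-octanoate hydrolysis followed by fluorescence. Initial rates taken from a linear fit, in triplicate, normalized to DMSO control and expressed as percent inhibition.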

TgASH4 = test: Gel-based competitive FP-TAMRA labeling of recombinant TgASH4; type: binding, Toxoplasma gondii; conditions: recombinant enzyme, gel-based FP-TAMRA competition; result in words
Procedure, shortened: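 Full-length N-terminal His6 enzyme, expressed in E. coli BL21-CodonPlus(DE3)-RIL (0.5 mM IPTG, 16 h, 19°C) and purified. 300 ng enzyme pre-incubated with DMSO or test compound (10 μM) for 30 min on ice, then labeled with FP-TAMRA for 30 min at 37°C. Quenched in reducing SDS buffer, resolved by SDS-PAGE, fluorescence-scanned (532 nm laser, 610 nm filter). Residual labeling expressed as percent inhibition versus DMSO.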

TgASH2 = test: Inhibition of recombinant TgASH2, turnover of 4MU-octanoate; type: biochemical, Toxoplasma gondii; conditions: recombinant enzyme, 4MU-octanoate substrate; result in words
Procedure, shortened: as §1

TgASH3 = test: Inhibition of recombinant TgASH3, turnover of 4MU-octanoate; type: biochemical, Toxoplasma gondii; conditions: recombinant enzyme, 4MU-octanoate substrate; result in words
Procedure, shortened: as §1

[1] = system: T. gondii tachyzoites in HFFs; test: Rosette formation assay; type: cell-based, Toxoplasma gondii; conditions: 10 μM dose, wild-type parasites in HFFs, 24 h
Procedure, shortened: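 Freshly egressed wild-type tachyzoites pre-treated with DMSO or 10 μM test compound were grown 24 h on confluent HFF coverslips (DMEM, 10% serum complex, 37°C, 5% CO2). Cells were PFA-fixed, Triton-permeabilized, BSA-blocked, stained with anti-Toxo-FITC (1:1000, overnight, 4°C), DAPI-mounted and imaged by confocal microscopy.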

SMILES	inhibitory activity against recombinant TgPPT1 (TgPPT1)	inhibition of TgASH4 (TgASH4)	inhibition of TgASH2 (TgASH2)	inhibition of TgASH3 (TgASH3)	rosette formation inside the host cell [1]
O=C(O)c1cccc(NC(=S)Nc2ccc3c(Cl)c(OCCBr)oc(=O)c3c2)c1 [JCP342]	significant inhibitory activity	–	–	–	–
O=c1oc(OCCBr)c(Cl)c2ccc(NC(=S)Nc3ccccc3)cc12 [JCP343]	virtually no activity	potent inhibitors	potent inhibitors	potent inhibitors	–
CCCCCCCCCCC[C@@H](C[C@@H]1OC(=O)[C@H]1CCCCCC)OC(=O)[C@H](CC(C)C)NC=O [Orlistat]	–	–	–	–	disordered rosettes
